Data taken from ChEMBL document CHEMBL2346561, “Development of 2'-substituted (2S,1'R,2'S)-2-(carboxycyclopropyl)glycine analogues as potent N-methyl-d-aspartic acid receptor agonists” (J Med Chem, 2013).

What was measured:
[1] = target: Glutamate NMDA receptor; Grin1/Grin2c (Rattus norvegicus) (UniProt P35439+Q00961); assay: Ratio of compound Imax to glutamate Imax for rat recombinant wild type GluN1/GluN2C receptor; type: protein-complex assay
[2] = target: Glutamate NMDA receptor; Grin1/Grin2b (Rattus norvegicus) (UniProt P35439+Q00960); assay: Ratio of compound Imax to glutamate Imax for rat recombinant wild type GluN1/GluN2B receptor; type: protein-complex assay
[3] = target: Glutamate NMDA receptor; Grin1/Grin2a (Rattus norvegicus) (UniProt P35439+Q00959); assay: Ratio of compound Imax to glutamate Imax for rat recombinant wild type GluN1/GluN2A receptor; type: protein-complex assay
[4] = Displacement of [3H]KA from KA receptor in rat cortical synaptosomes; type: subcellular, Brain
[5] = Displacement of [3H]AMPA from AMPA receptor in rat cortical synaptosomes; type: subcellular, Brain
[6] = target: Ionotropic glutamate receptor NMDA 1/2D (Rattus norvegicus) (UniProt P35439+Q62645); assay: Ratio of compound Imax to glutamate Imax for rat recombinant wild type GluN1/GluN2D receptor; type: protein-complex assay
[7] = target: Ionotropic glutamate receptor NMDA 1/2D (Rattus norvegicus, UniProt P35439+Q62645); assay: Agonist activity at rat recombinant wild type GluN1/GluN2D receptor expressed in Xenopus laevis oocytes by two electrode voltage clamp technique; type: cell-based, Oocyte
Method in brief: (§1)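 cRNA-injected Xenopus oocytes co-expressing GluN1 with GluN2A, 2B, 2C or 2D; two-electrode voltage clamp at −60 to −40 mV; perfusion with extracellular solution (mM: 90 NaCl, 0.5 BaCl₂, 1 KCl, 0.01 EDTA, 10 HEPES, pH 7.4) always containing 50 μM glycine. Concentration–response data per oocyte fitted to Hill equation; mean logEC₅₀ and nH ± SEM across oocytes.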

[8] = target: Glutamate NMDA receptor; Grin1/Grin2c (Rattus norvegicus, UniProt P35439+Q00961); assay: Agonist activity at rat recombinant wild type GluN1/GluN2C receptor expressed in Xenopus laevis oocytes by two electrode voltage clamp technique; type: cell-based, Oocyte; method in brief: as §1
[9] = target: Glutamate NMDA receptor; Grin1/Grin2a (Rattus norvegicus, UniProt P35439+Q00959); assay: Agonist activity at rat recombinant wild type GluN1/GluN2A receptor expressed in Xenopus laevis oocytes by two electrode voltage clamp technique; type: cell-based, Oocyte; method in brief: as §1
[10] = target: Glutamate NMDA receptor; Grin1/Grin2b (Rattus norvegicus, UniProt P35439+Q00960); assay: Agonist activity at rat recombinant wild type GluN1/GluN2B receptor expressed in Xenopus laevis oocytes by two electrode voltage clamp technique; type: cell-based, Oocyte; method in brief: as §1
Glutamate NMDA receptor = assay: Displacement of [3H]CGP39653 from NMDA receptor in rat cortical synaptosomes; type: subcellular, Brain
Method in brief: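 Rat cortical synaptosome membranes; 2 nM [³H]CGP 39653 (Kd = 6 nM) as radioligand for native NMDA receptors; Ki derived from displacement via Cheng-Prusoff relationship.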

SMILES | Ratio [1] | Ratio [2] | Ratio [3] | Ki [4] [µM] | Ki [5] [µM] | Ratio [6] | EC50 [7] [µM] | EC50 [8] [µM] | EC50 ([9]; oocyte) | EC50 [10] [µM] | Ki (Glutamate NMDA receptor) [µM] | EC50 ([9]; read-out: EC50) [µM]
NC(C(=O)O)c1ccnn1O (racemic) | 0.52 | 0.58 | 0.45 | > 100 | > 100 |  |  |  |  |  |  | 
CCCc1cnn(O)c1[C@@H](N)C(=O)O | 0.22 | 0.06 |  | > 100 | > 100 | 0.37 | 153 | 429 | Not Active | 105 | 14 | 
CCCC[C@]1(C(=O)O)C[C@H]1[C@H](N)C(=O)O | 0.85 | 1.07 | 0.65 | > 100 | > 100 | 0.94 | 3.3 | 16 |  | 10.2 | 1.3 | 28.8
N[C@H](C(=O)O)[C@@H]1C[C@@H]1C(=O)O | 0.9 | 1.23 | 0.99 | 0.31 | 1.1 | 1.11 | 0.036 | 0.11 |  | 0.083 | 0.0065 | 0.262
C[C@]1(C(=O)O)C[C@H]1[C@H](N)C(=O)O | 0.81 | 1.14 | 0.94 | 0.11 | 29 | 0.83 | 0.026 | 0.124 |  | 0.045 | 0.008 | 0.277
CC[C@]1(C(=O)O)C[C@H]1[C@H](N)C(=O)O | 0.81 | 1.02 | 0.83 | 0.61 | > 100 | 0.91 | 0.08 | 0.54 |  | 0.272 | 0.061 | 1.18
CCC[C@]1(C(=O)O)C[C@H]1[C@H](N)C(=O)O | 0.7 | 1.05 | 0.67 | 21 | > 100 | 0.89 | 6.56 | 29.9 |  | 15.8 | 1.2 | 46.3
